KCC2 mod: modulators of human KCC2 chloride dependent transport; Q9H2X9; KCC2 cells, thallium flux FluoZin-2 fluorescence; B-score of Tl+ flux slope (higher = more flux/activation; lower = inhibition) at 10 µM; 190,000 compounds, 2.2% hits;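 active = thallium flux slope and its plate-corrected score both differing from the plate sample mean at a set confidence after two filtering rounds, in either direction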;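 also: slope of fluorescence scaled to starting intensity during 10 to 20 s after thallium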
STAT1 act: STAT1 signaling activation. NIH 3T3 STAT1-luciferase reporter, IFN-gamma, luminescence; 100% = IFN-gamma alone, no compound. activation (% of control), % at 5.5 µM. 200,000 compounds, 2.6% hits. AID 932;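 active = activation above the screen-wide mean activation plus 3 SD, cut at about 130% in these data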;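 also: raw ratio to IFN-gamma control signal so 100% means no change and 0% no light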
STAT1 inh: reduces IFN-gamma driven STAT1 reporter signal; 200,000 compounds, 0.35% hits; inhibition, % at 5.5 µM; NIH 3T3 STAT1-luciferase reporter, luminescence;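 active = inhibition above a set limit, the mean inhibition across all tested compounds plus 3 SD, cut at about 34% in these data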;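 also: 0% = IFN-gamma with DMSO and 100% = IFN-gamma with 300 µM nifuroxazide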
HSV augment: HSV replication enhancement. 220,000 compounds, 0.005% hits. HSV replication augmentation in cells, fold increase. maximum fold increase; in the data active = maximum fold increase above about 1.5; inconclusive = no clear call, values can overlap the other calls; tested in PC3 cells
STAT3 inh: reduces IL-6 driven STAT3 reporter signal; U3A cells, IL-6 STAT3-luciferase reporter, luminescence; host cell line lacks STAT1; inhibition, % at 5.5 µM; 190,000 compounds, 0.89% hits;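 active = inhibition above the mean inhibition across all screened compounds plus 3 SD, cut at about 44% in these data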;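 also: 0% = DMSO only wells and 100% = 100 µM nifuroxazide control wells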
STAT3 act: activators of IL-6 induced STAT3 signaling | U3A cells, IL-6 STAT3-luciferase reporter, luminescence; 100% = signal with IL-6 EC80 alone | activation (% of control), % at 5.6 µM | 190,000 compounds, 0.91% hits | AID 871;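 active = activation above the screen-wide mean of compound activation plus 3 SD, cut at about 130% in these data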;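 also: 0% = background luminescence of wells with medium and substrate only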
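Material: STAT3-luciferase reporter U3A cells; Probe or stimulus: IL-6 (33 ng/mL); Incubation: compound pre-incubation 1 h before IL-6, then 6 h stimulation at 37 °C; Technique: luminescence from STAT3-driven luciferase reporter; Evaluation: % activation versus median of IL-6-stimulated wells; Controls: IL-6-only high control.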
KCC2 sec1: confirmation of human KCC2 transport modulators; HEK293-KCC2, thallium flux, FluoZin2 fluorescence; active compounds read high; AID 1713; shares compounds with KCC2 mod; 3,700 compounds, 15% hits; normalised thallium flux (F/F0 slope) at 10 µM;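 active = thallium flux slope above the same plate's solvent-only control mean plus 3 SD; inconclusive = the two replicate wells disagree; inactive = no significant difference from solvent-only control wells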
KCC2 bumet counter: thallium flux despite bumetanide block in KCC2 cells, secondary assay 3. shares compounds with KCC2 mod. HEK293-KCC2 + bumetanide/ouabain, thallium flux FluoZin2; active compounds read high. normalized thallium flux at 10 µM. 3,700 compounds, 49% hits. AID 1714;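 active = thallium entry rate above the same plate's blocked-transporter control wells by more than 3 SD; inconclusive = the two repeat wells disagree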;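 also: raw slope of fluorescence over initial fluorescence between 10 and 20 s after thallium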
KCC2 secondary2: confirmation of human KCC2 transport modulators; 3,700 compounds, 23% hits; shares compounds with KCC2 mod; normalized thallium flux at 10 µM; AID 1715; HEK293-KCC2, thallium flux FluoZin2 fluorescence; actives lie on both sides; F/F0 rise rate, 10–20 s post-thallium;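 active = thallium flux slope more than 3 SD above or below the plate's solvent-only control mean, mostly below; inconclusive = the two repeat wells disagreed; inactive = no significant shift from solvent-only controls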;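 also: raw slope with 0.1% DMSO as baseline and bumetanide as block control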
HEK counter1: acts in parental HEK cells, KCC2 counter-screen | shares compounds with KCC2 mod | HEK293 parental cells, thallium flux FluoZin2, ouabain; baseline-ratio fluorescence slope, 10–20 s after thallium | thallium flux rate (normalised fluorescence) at 10 µM | 3,700 compounds, 46% hits;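 active = thallium flux rate significantly above the same plate's solvent-only control wells, beyond their mean plus 3 SD; inconclusive = the two replicate wells gave conflicting results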
KCC2 retest ouab: confirmation of human KCC2 modulators with ouabain; shares compounds with KCC2 mod; HEK293-KCC2, thallium flux FluoZin2 fluorescence; bidirectional: low = inhibitor, high = activator; raw Tl+ flux slope (below DMSO = inhibition, above = activation) at 10 µM; 3,700 compounds, 48% hits;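 active = thallium flux slope beyond 3 SD from same-plate DMSO control mean in most replicates, usually higher, sometimes lower; inconclusive = repeat tests gave conflicting results; inactive = no significant difference from controls in most replicates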;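 also: slope of initial-normalized fluorescence between seconds 10 and 20 after thallium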
HEK counter2: parental HEK flux effect, counter-screen 2; AID 1718; shares compounds with KCC2 mod; HEK293 parental, thallium flux FluoZin-2 fluorescence slope; thallium flux slope at 10 µM; 3,700 compounds, 33% hits;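 active = thallium flux slope above the same plate's solvent-control mean plus 3 SD in both duplicate wells; inconclusive = duplicate wells that disagreed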;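 also: run without ouabain in cells lacking the KCC2 cotransporter; slope of fluorescence scaled to its starting value between 10 and 20 s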
The depositor's hits bear a star; i = inactive; ? = inconclusive; · = no result given. A selection: hits, their analogues and other compounds. The true share with any hit is near 5.5%.

SMILES | KCC2 mod | STAT1 act | STAT1 inh | HSV augment | STAT3 inh | STAT3 act | KCC2 sec1 | KCC2 bumet counter | KCC2 secondary2 | HEK counter1 | KCC2 retest ouab | HEK counter2
NC(=O)c1ccc(F)cc1 | 0.81 | 102 | -3 | i | 1 | 103 | 0.0056 | 0.0046 | 0.028 | 0.0073 | 0.018 | 0.0094
CCc1ccc(NC(=O)CCn2c(=O)oc3ccccc32)cc1 | · | 101 | -1 | i | 7 | 98 | 0.0072 | 0.004 | 0.028 | 0.0071 | ? | 0.0095
CN=C(Nc1ccc(Cl)cc1)c1ccc(C(F)(F)F)cc1 | 0.21 | 95 | 6 | i | 16 | 92 | · | · | · | · | · | ·
COCCCNC(=O)c1ccc(Cn2c(=O)c3ccccc3n(CC(=O)NCCc3ccc(OC)c(OC)c3)c2=O)cc1 | -1.6 | 100 | -1 | i | -9 | 108 | · | · | · | · | · | ·
Cc1ccc(CNC(=O)Cn2cc(C(F)(F)F)ccc2=O)cc1 | 1.1 | 95 | 5 | i | -5 | 102 | · | · | · | · | · | ·
C/C(=N\NC(=O)c1ccc(Cl)c(Cl)c1)c1ccc(Br)s1 | 7.2* | 108 | -9 | i | 5 | 100 | 0.0075 | 0.009* | 0.036 | 0.022* | 0.025* | 0.017*
O=C(N/N=C/c1ccc(Br)s1)c1ccco1 | 7.1* | · | · | i | · | · | 0.011 | 0.011* | 0.035 | 0.016* | 0.024 | 0.013*
O=C(CSc1nnc(CNc2ccccc2)o1)c1ccc2c(c1)OCCO2 | -4.4* | 103 | -4 | i | 6 | 98 | 0.0059 | ? | 0.024* | 0.0083 | ? | 0.011
COc1cccc(CNC(=O)CSCc2cnn(-c3ccccc3)c2-n2cccc2)c1 | -0.38 | 98 | 2 | i | -2 | 107 | · | · | · | · | · | ·
CCOC(=O)C1=NN(C(=O)COc2ccccc2)C(O)(c2ccc(Cl)cc2)C1 (centres undefined) | 6.7* | 106 | -8 | i | 7 | 98 | 0.012* | 0.029* | 0.03 | 0.013* | 0.026 | ?
COc1ccc(OC)c2c(C)cc(N3CCN(C(=O)c4ccc(Cl)cc4)CC3)nc12 | 0.16 | 97 | 4 | i | 3 | 98 | · | · | · | · | · | ·
COc1ccc(CCN2C(=S)N(C)C(=O)C2CC(=O)Nc2ccc(OC)cc2)cc1 (centres undefined) | -0.15 | 89 | 11 | i | 5 | 100 | · | · | · | · | · | ·
CC(C1CC2CCC1C2)n1c(-c2ccco2)n[nH]c1=S (centres undefined) | 21* | 87 | 13 | i | -5 | 106 | 0.017* | 0.07* | ? | 0.028* | 0.056* | 0.016*
CCOC(=O)N1CCN(C(=O)c2cc(C)no2)CC1 | -3.9* | · | · | · | · | · | 0.0072 | 0.0047 | 0.031 | 0.0072 | 0.018 | 0.01
CC[C@@]1(O)C(=O)OCc2c1cc1n(c2=O)Cc2cc3c(N)cccc3nc2-1 | · | · | · | i | · | · | · | · | · | · | · | ·
CCC1CCc2[nH]nc(C(=O)O)c2C1 (centres undefined) | 4.3* | 94 | 0 | i | -4 | 103 | 0.0098 | 0.007 | 0.029 | 0.0066 | 0.021 | 0.0098
CCN/C=C(\C#N)S(=O)(=O)c1ccc(Br)cc1 | 0.92 | · | · | i | · | · | · | · | · | · | · | ·
CC(=O)N1N=C2c3ccccc3CCC2C1c1ccc(F)cc1 (centres undefined) | -3.6* | · | · | i | · | · | 0.0075 | 0.0053 | 0.034 | ? | 0.016* | 0.01

High-throughput results (PubChem)
